Screens deposited in PubChem by several laboratories.
Rows were chosen to be rich in hits. Some 1.7% of all compounds tested hit in one or more screens of this group.
Pemphigus Ab inh: inhibitors of pemphigus antibody binding to DSG3, primary screen, biochemical, bead-based, flow cytometry, scFv-GFP; AID 588358, 2011; DSG3-coupled beads, scFv-anti-DSG3-GFP binding; hits give low values; 310,000 tested, 0.48% active; Desmoglein-3 (Homo sapiens), P32926; binding (percent of control), % at 10 µM;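 active = binding more than 3 SD below its plate's average and above zero; inconclusive = below that plate limit but binding exactly zero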;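 note: hits lower antibody fragment binding to DSG3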
Target sequence (P32926 whole entry, looked up, the tested form may be a part): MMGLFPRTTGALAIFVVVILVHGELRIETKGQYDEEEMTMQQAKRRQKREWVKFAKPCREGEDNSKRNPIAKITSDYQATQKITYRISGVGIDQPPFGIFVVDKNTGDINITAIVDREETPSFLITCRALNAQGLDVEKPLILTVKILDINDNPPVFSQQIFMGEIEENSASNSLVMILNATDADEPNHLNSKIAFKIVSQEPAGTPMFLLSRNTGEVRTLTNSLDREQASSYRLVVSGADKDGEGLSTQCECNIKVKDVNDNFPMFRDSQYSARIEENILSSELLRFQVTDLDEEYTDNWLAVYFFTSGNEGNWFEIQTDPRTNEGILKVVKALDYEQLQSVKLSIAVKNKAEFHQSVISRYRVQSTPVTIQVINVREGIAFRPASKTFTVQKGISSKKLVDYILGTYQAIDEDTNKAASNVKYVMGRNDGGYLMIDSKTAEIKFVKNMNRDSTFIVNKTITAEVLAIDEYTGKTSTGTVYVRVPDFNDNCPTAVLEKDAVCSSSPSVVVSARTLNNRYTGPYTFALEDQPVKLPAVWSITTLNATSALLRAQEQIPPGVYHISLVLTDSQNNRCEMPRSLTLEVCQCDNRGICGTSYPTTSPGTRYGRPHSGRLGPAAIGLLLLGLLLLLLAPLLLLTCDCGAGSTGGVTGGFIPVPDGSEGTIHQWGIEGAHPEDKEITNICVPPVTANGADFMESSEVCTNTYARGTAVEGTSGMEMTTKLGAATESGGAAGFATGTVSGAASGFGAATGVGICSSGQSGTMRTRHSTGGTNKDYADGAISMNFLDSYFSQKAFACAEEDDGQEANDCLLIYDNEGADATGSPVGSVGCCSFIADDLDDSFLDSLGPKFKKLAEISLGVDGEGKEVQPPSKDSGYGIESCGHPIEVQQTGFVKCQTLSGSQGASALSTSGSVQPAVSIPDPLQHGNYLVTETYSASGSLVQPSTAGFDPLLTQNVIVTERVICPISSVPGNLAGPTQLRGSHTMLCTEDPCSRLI
T cell HTS: modulators of CD8 T cell-vesicle binding, primary screen, mouse 2C CD8+ T cells, flow cytometry; 330,000 tested, 0.068% active; response (vesicle binding), % at 7 µM; 2C CD8+ T cell-vesicle binding; hits give low values;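 active = response, share of CD8 T cells binding vesicles, and their 90th percentile fluorescence all below set limits, cut at about 80% in these data, passing the limit was not always enough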;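 note: values below 100% mean blocked vesicle binding to the CD8+ T cells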
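Test system: purified 2C TCR transgenic mouse naive CD8+ T cells. Probe or stimulus: QL9-peptide-loaded Drosophila micro-vesicles bearing Ld, ICAM-1 and B7-1. Incubation: binding step 1.5 h, 37 °C, antibody labelling 20 min, ice. Measured by: flow cytometry of vesicle-bound cells.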
Myeloid diff 2: induction of myeloid progenitor differentiation, primary screen, cell-based, flow cytometry, MLPCN library. ER-HoxA9 myeloid progenitors, lysozyme-GFP differentiation. calls only at 10 µM. 360,000 tested, 1% active;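 active = normalized GFP-positive differentiation at or above the plate's own cutoff, the solvent-only control mean plus 3 SD; inconclusive = no clear call, values can overlap the other calls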;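 note: cells exposed to compound for four days before flow analysis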
Vif inh: HIV Vif self-association inhibitors, primary screen, imaging, HEK293T, single point; HEK293T cells, Vif self-association by quenched fluorescence, 24 h; inhibition, % at 7.49 µM; 340,000 tested, 0.35% active; AID 602346, 2012; in the data active = inhibition above about 50%, passing the limit was not always enough; inconclusive = no clear call, values can overlap the other calls; inactive = below about 31%
Each line names hits and unclear results; the compound was inactive in the other large screens.

C=CCNc1sc(C(=O)c2ccc(Br)s2)c(N)c1C#N	Vif inh 111
CN(C)c1ncnc2c1ncn2[C@H]1CN(Cc2ccco2)C[C@@H](CO)O1	none (no result: Pemphigus Ab inh, T cell HTS)
COc1ccc(Oc2cc(F)nc(N)n2)cc1	none (no result: Vif inh)
O=C1C(=C(O)c2ccccc2)C(=O)c2ccccc21	Myeloid diff 2 active
Cc1nc(C(F)(F)F)ccc1C(=O)N1CCC(C)(C(=O)NS(=O)(=O)C2CC2)C1 (stereo unspecified)	none (no result: Pemphigus Ab inh, T cell HTS)
CCCC(C)C(=O)Nc1ncc(S(=O)(=O)c2ccc([N+](=O)[O-])cc2)s1 (stereo unspecified)	none
COc1ccc2nc(N3C(=O)C(O)=C(C(=O)c4ccco4)C3c3ccccc3OC)sc2c1 (stereo unspecified)	Vif inh 82
NC(N)=Nc1ccc(C=C2C=Cc3ccccc32)cc1	none (no result: T cell HTS)
Cc1ccccc1C(=O)N1CCC(C(=O)Nc2cccc(S(=O)(=O)N3CCCCC3)c2)CC1	none
CCCn1c(N)c(N(CCOC)C(=O)c2ccc([N+](=O)[O-])cc2Cl)c(=O)[nH]c1=O	Vif inh 67
O=C(NCC(=O)N1CCN(S(=O)(=O)c2cccs2)CC1)c1ccc(Cl)cc1	Vif inh 57.8
CC(C)OC(=O)C(C(=O)C(F)(F)F)c1cc(NS(=O)(=O)c2ccc3ccccc3c2)c2ccccc2c1O (stereo unspecified)	Myeloid diff 2 active
Cc1cccc(NC(=O)Cn2nnc(-c3cccs3)n2)c1C	Myeloid diff 2 active
O=C(COC(=O)CNC(=O)c1ccccc1)NCCNC(=O)COC(=O)CNC(=O)c1ccccc1	none (no result: Pemphigus Ab inh)
COc1ccc(CC(=O)Nc2c3c(nn2-c2cccc(Cl)c2)CS(=O)(=O)C3)cc1	none
Nc1ccc(Cn2ccc3c4c(N)nc(N)nc4ccc32)cc1	Myeloid diff 2 inconclusive (no result: T cell HTS)
Cc1c2c(cc3c1[nH]c1ccccc13)C=NCC2	Myeloid diff 2 active (no result: T cell HTS)
CC(C)(C)c1ccc(C(=O)N2CCN(c3nc4ccccc4o3)CC2)cc1	none
Cn1c(=O)c(C(=O)NNC(=O)c2ccccc2F)c(O)c2ccccc21	Myeloid diff 2 active
Cc1cc(NC(=O)CCC(=O)N(CC(=O)NCC2CCCO2)c2ccc(F)c(Cl)c2)no1 (stereo unspecified)	none
COc1ccc(CC(N)c2csc(Nc3cc(NCCCO)ncn3)n2)cc1 (stereo unspecified)	Myeloid diff 2 active (no result: Pemphigus Ab inh, T cell HTS)
COC(=O)CCCc1nc2ccccc2s1	none
O=c1[nH]c(=O)n(C2C[C@H](O)[C@@H](CO)O2)cc1C(F)(F)F (stereo partly specified)	none
COc1ccc(Cl)cc1NC(=O)c1cnccn1	none
Cc1ccc(C)c(S(=O)(=O)Nc2ccc3oc(C)c(C(=O)O)c3c2)c1	Pemphigus Ab inh 85.0
CCC(C)N(C)C(=O)c1cc2ccccc2c(-c2ccccc2Cl)n1 (stereo unspecified)	Pemphigus Ab inh 19.9
NC(=O)CC(NC(=O)Cc1ccc(Cl)cc1)c1ccc(NC2CCCC2)c([N+](=O)[O-])c1 (stereo unspecified)	none (no result: Vif inh)
C#CCn1c(=NC(=O)c2sc3ccccc3c2Cl)sc2cc(S(N)(=O)=O)ccc21	Pemphigus Ab inh 109
COc1ccc(C(Sc2ccccc2)c2ccccc2)cc1OC (stereo unspecified)	none
O=c1c2c3nc4ccccc4nc3n(-c3ccc4c(c3)OCCO4)c2ncn1C1CCCC1	Pemphigus Ab inh 66.5 (no result: Vif inh)
CS(=O)(=O)N1CCc2cc(C(=O)N3CCN(c4ccccc4F)CC3)ccc21	Myeloid diff 2 active
Nc1cc(=O)[nH]c(SCC(=O)Nc2cccc([N+](=O)[O-])c2)n1	Myeloid diff 2 active
COC(=O)[C@@]12C[C@@H](CC(=O)NCc3ccccc3)C(=O)N(Cc3ccc4c(c3)OCO4)C1=CCC(C)(C)C2	none (no result: Pemphigus Ab inh, T cell HTS, Vif inh)
CN(C)S(=O)(=O)c1cccc(NC(=O)COC(=O)c2cc3ccccc3oc2=O)c1	Pemphigus Ab inh 71.2
COc1ccc(OC)c2sc(NC(=O)c3ccc(S(=O)(=O)N4CCOCC4)cc3)nc12	Pemphigus Ab inh -17
O=C(Cc1ccccc1)Nc1c2c(nn1-c1cccc(Cl)c1)CS(=O)(=O)C2	Pemphigus Ab inh 86
CCCCSCCCNC(=S)Nc1ccccc1C	none (no result: Pemphigus Ab inh)
Cc1cc(Nc2cccc(F)c2)nc(NCc2ccccc2)n1	Myeloid diff 2 active
O=C(NC1CCCCC1)[C@@H]1CC=C[C@@H]2CCN(C3CCCCC3)C(=O)[C@@H]21	Vif inh 52.6
C=CCNc1sc(C(=O)c2ccccc2)c(N)c1C#N	none
Cc1ccc2cccc(NC(=S)NC(=O)c3ccnn3C)c2n1	Myeloid diff 2 active
COc1ccc(NC(=O)c2ccco2)cc1NC(=O)c1ccccc1F	Pemphigus Ab inh 84.5
O=C(CCN1C(=O)/C(=C/c2ccc(F)cc2)SC1=S)NC1C=CS(=O)(=O)C1 (stereo unspecified)	Pemphigus Ab inh 60, Myeloid diff 2 inconclusive
O=C1Nc2ccc(Br)cc2/C1=N\N=C\C1=C(N2CCOCC2)C(=C/c2ccccc2)/CC1	Pemphigus Ab inh 86 (no result: T cell HTS)
O=C(Cn1nnc(-c2ccccc2)n1)N/N=C/c1cc([N+](=O)[O-])ccc1O	none
COCCn1c(=NC(=O)c2ccc(S(=O)(=O)N3CCCc4ccccc43)cc2)sc2cc(S(C)(=O)=O)ccc21	Myeloid diff 2 active
O=C(Cn1cnc2c(NCc3ccccc3)ncnc21)NCc1nc2ccccc2[nH]1	none (no result: T cell HTS, Vif inh)
CCc1nc2ccc(C(=O)N(C)CCN(C)C)cn2c1N(C)Cc1cc2ccccc2s1	none (no result: Pemphigus Ab inh, T cell HTS)
O=C(Cc1ccc(NC(=O)C2CCN(C(=O)C3CC3)CC2)cc1)Nc1ccc(C(=O)N2CCOCC2)cc1	none (no result: T cell HTS)
CN(C1CCCCC1)S(=O)(=O)c1ccc(SCC(=O)C(C)(C)C)nc1	none
COc1ccc(S(=O)(=O)N2CCOCC2)cc1NC(=O)c1ccc(S(=O)(=O)N2CCCCC2)cc1	none (no result: T cell HTS)
CC1(C)c2[nH]c3ccccc3c2C[C@@H]2C(=O)N(c3cc(F)ccc3F)C(=O)N21	none (no result: T cell HTS)
O=[N+]([O-])c1ccc(NCCNc2ccc([N+](=O)[O-])cc2)cc1	Pemphigus Ab inh -6.8 (no result: T cell HTS)
CON(c1nc(N(C)C)nc(N(C)C)n1)S(=O)(=O)c1ccccc1Cl	none
Fc1cccc(Cl)c1CSc1ccc(-c2cccnc2)nn1	none
Cc1ccc(-c2nsc(SCC(=O)Nc3ccc4c(c3)OCO4)n2)cc1	none
O=C1c2cccc3c([N+](=O)[O-])ccc(c23)C(=O)N1c1ccccn1	Myeloid diff 2 inconclusive, Vif inh 113
COc1ccc(NC(=O)CN(C)S(=O)(=O)c2ccc(Br)s2)cc1	Pemphigus Ab inh -21.5, Myeloid diff 2 inconclusive
O=C(COc1ccccc1Cl)Nc1ccccc1C(=O)N1CCCCC1	none
Cc1cccc(OCc2nnc(SCC(=O)Nc3ncc(C)s3)o2)c1	none
Nc1cc(-c2ccc(Br)cc2)nn1S(=O)(=O)c1ccccc1	Pemphigus Ab inh 62.2 (no result: Vif inh)
CCOC(=O)c1sc(Nc2nc3c(F)cccc3s2)cc1C	Pemphigus Ab inh 78.1
O=C(NCc1ccccc1)C(c1ccc(-c2ccccc2)cc1)N1CCN(c2ccccc2F)CC1 (stereo unspecified)	none (no result: Pemphigus Ab inh, T cell HTS, Vif inh)
